PKA-R1A act = activators of PKA-R1A complex; P00514+P68181; PKA-R1A dissociation, Cy5-IP20 fluorescence polarization; scaled: DMSO 0%, 113 µM cGMP 100%; activation, % at 11.4 µM; actives 0.083% (n = 340,000); AID 504707;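 active = percent activation above the mean of all tested compounds plus 3 SD, cut at about 19% in these data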;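 also: higher means more PKAc released from R1A so a rise in polarization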
PKA-R2B activ = PKA-R2B complex activation | activation, % at 11.4 µM | actives 0.079% (n = 340,000) | PKA-R2B holoenzyme dissociation, Cy5-IP20 fluorescence polarization; R2B truncated from residue 108, S112A mutant; 0% DMSO only, 100% 113 µM cGMP | AID 504700 | P22694+P31323;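 active = activation above a cutoff set at the mean over all compounds plus 3 SD, cut at about 18% in these data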;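 also: higher means more holoenzyme dissociation and a rise in polarization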
UCH37 DUB inh = human UCH37 deubiquitinating enzyme inhibition | Q9Y5K5 | purified proteasome/UCH37, Ub-AMC cleavage fluorescence | inhibition, % (test concentration not listed) | actives 0.33% (n = 330,000);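 active = mean inhibition over replicate wells above about 20%, limit read from the data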;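 also: 0% = compound-free wells with enzyme and 100% = wells lacking proteasome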
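Schedule: 30 min plus 25 min, room temperature / Material: human UCH37 within purified proteasomes / Technique: AMC fluorescence intensity at 355/460 nm / Buffer or medium: pH 7.4 Tris-HCl (50 mM) with ovalbumin, ATP-MgCl2, DTT / Controls: wells without proteasome as full block, compound-free enzyme plus substrate as uninhibited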
Rin1 Abl inh = blocks binding of human Rin1 to Abl. P00519+Q13671. TR-FRET Rin1/Abl binding, biochemical. inhibition, % at 7.35 µM. actives 0.4% (n = 360,000); in the data active = inhibition above about 5%, passing the limit was not always enough
R1A FP artifact = counter-screen for PKA-R1A activators: fluorescence polarization artifacts | shares compounds with PKA-R1A act | Cy5-IP20 peptide alone, fluorescence polarization artifact counterscreen | activation, % at 11.4 µM | actives 7% (n = 280);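 active = mean activation over triplicate runs exceeds the adjusted cutoff derived for the parent primary screen, cut at about 19% in these data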;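 also: no PKA protein present so any polarization rise reflects compound interference; 0% = tracer peptide mix alone and 100% = mix with added PKA catalytic subunit; higher means stronger polarization artifact and likely false positive in parent screen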
PKA-R1A confirm = PKA-R1A complex activation, confirmation; activation, % at 11.4 µM; AID 504800; actives 9% (n = 280); Cy5-IP20 fluorescence polarization, PKA-R1A holoenzyme dissociation; shares compounds with PKA-R1A act;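 active = mean activation over replicate wells exceeds the adjusted hit threshold taken from the earlier primary screen, cut at about 20% in these data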;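 also: 0% = holoenzyme mix with DMSO only and 100% = cGMP-activated control wells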
Target sequence (P00514 whole entry, looked up): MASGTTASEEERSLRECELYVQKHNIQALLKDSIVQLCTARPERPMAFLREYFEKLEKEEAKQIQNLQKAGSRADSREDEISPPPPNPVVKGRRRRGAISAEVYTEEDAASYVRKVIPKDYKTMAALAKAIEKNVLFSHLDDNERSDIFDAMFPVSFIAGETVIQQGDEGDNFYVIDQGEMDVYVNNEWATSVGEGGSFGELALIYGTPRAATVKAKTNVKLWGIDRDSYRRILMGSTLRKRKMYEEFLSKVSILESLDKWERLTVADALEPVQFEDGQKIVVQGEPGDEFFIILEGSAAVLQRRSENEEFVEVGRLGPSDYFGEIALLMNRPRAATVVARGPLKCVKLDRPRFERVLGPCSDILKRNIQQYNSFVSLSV
* marks the source's active call; other numbers are inactive results; / = no result given. An excerpt weighted towards active compounds, which were near 0.79% of everything screened.

SMILES	PKA-R1A act	PKA-R2B activ	UCH37 DUB inh	Rin1 Abl inh	R1A FP artifact	PKA-R1A confirm
COc1ccc(C)cc1NC(=O)CSc1nnc(CC(=O)Nc2cccc(C(F)(F)F)c2)n1C	23*	-5	-1	3	5	-1
O=C(O)CN1C(=O)/C(=C\c2cc(Br)ccc2OCc2ccccc2Cl)SC1=S	-10	-7	15	-2	/	/
Cc1cc(NCCO)nc(-n2nc(C)cc2C)n1	22*	8	5	-1	-3	-1
O=C(/C=C/c1ccco1)NCC1COc2ccccc2O1 (stereo not given)	19*	8	6	-1	-5	-4
C/C(CC(=O)Nc1ccccn1)=N\NC(=O)c1cnccn1	19*	7	/	-1	3	0
COc1ccc([C@H]2CC(=O)C=C(c3ccc(OC(F)(F)F)cc3)C2)cc1	-15	-19	-1	3	/	/
O=C(N/N=C\c1ccc(Cl)s1)c1cccs1	20*	-9	/	-3	-3	3
COc1cccc(N=Nc2ccc(O)c3ncccc23)c1	3	-12	/	6	/	/
CC[C@]12c3[nH]c4ccc(Cl)cc4c3CCN1C(=O)[C@@H](CC(=O)NCC13CC4CC(CC(C4)C1)C3)C[C@@H]2C(=O)N1CCN(C(=O)C2CC2)CC1	1	-8	0	4	/	/
COc1ccc(-c2noc(CCC(=O)NCCc3ccccc3)n2)cc1OC	19*	2	-1	-1	-1	2
Clc1ccc2scc(CN3CCCCC3)c2c1	-8	0	2	-3	/	/
C=CCNC(=O)c1onc(CSc2ccccc2)c1C(=O)NCC=C	-1	4	-1	2	/	/
Cc1cc(C)c(S(=O)(=O)Cc2ccccc2)c(=O)[nH]1	21*	-4	1	1	6	5
CCc1noc(C)c1C(=O)N(CC)CC(=O)Nc1cc(Cl)ccc1C	19*	1	1	2	3	3
O=C(CCC(=O)c1ccccc1)Nc1ccc(C(=O)O)cc1	19*	-1	5	-2	1	-1
O=C(Cn1c(=O)n(CCC(=O)N2CCCCC2)c(=O)c2sccc21)NCc1ccccc1	-2	2	4	0	/	/
O=C(Nc1cc([N+](=O)[O-])ccc1O)c1cccc(NC(=O)c2ccco2)c1	-3	-9	5	-2	/	/
O=C1C(Nc2ccc(O)cc2)=C/C(=N/S(=O)(=O)c2cccs2)c2ccccc21	0	0	/	-7	/	/
Cc1cc(=O)oc2cc(OCC3CC(c4ccc(Br)cc4)=NO3)ccc12 (stereo not given)	10	-7	-10	-1	/	/
COc1ccccc1CNC(=O)COC(=O)Cc1ccc(Br)cc1	1	-6	-2	2	/	/
Cc1cccc(OCC(=O)N2CCC(N3CCOCC3)CC2)c1	7	-8	4	-3	/	/
CC(NC(=O)CSc1nc2c(c(C(F)(F)F)n1)CCc1ccccc1-2)c1ccccc1 (stereo not given)	19*	-5	-2	-4	6	3
CC(=O)Nc1ccc(OCCC[n+]2ccccc2)cc1	-14	-3	2	-4	/	/
O=C(NCc1ccccc1)c1cccc(NC(=O)c2ccco2)c1	22*	5	3	-1	10	7
O=S(=O)(N=Cc1ccccc1O)c1cccs1	/	/	-2	/	/	/
SMILES	PKA-R1A act	PKA-R2B activ	UCH37 DUB inh	Rin1 Abl inh	R1A FP artifact	PKA-R1A confirm
CC(=O)c1c(C)[nH]c(C(=O)Nc2ccccn2)c1C	2	4	1	3	/	/
CCOC(=O)c1c(C)[n+]([O-])c2ccc3c(non3O)c12	-10	-7	6	-2	/	/
CN(C(=O)c1ccc(NC(=O)Cc2ccc(NC(=O)C3CCCN(C(=O)C4CCCCC4)C3)cc2)cc1)C1CC1 (stereo not given)	4	-12	0	6	/	/
Cc1cccc(NS(=O)(=O)c2ccc(Oc3ccccc3)cc2)n1	20*	-5	-21	1	3	3
O=C(O)c1ccc2cccnc2n1	20*	2	3	-3	5	2
Cc1ccc(CNC(=O)CN(c2ccc(Cl)cc2)S(C)(=O)=O)cc1	21*	-13	6	-1	3	0
Cc1ccc(S(=O)(=O)NC(=O)NC(C)Cc2ccccc2)cc1 (stereo not given)	22*	2	2	1	0	-1
CCCCC(=O)Nc1ccc(NC(=O)C2CC2)cn1	20*	-1	1	-1	5	5
CC(C)CN(C(=O)COC(=O)c1ccc(C#N)cc1)C1CCS(=O)(=O)C1 (stereo not given)	8	-10	4	2	/	/
COc1ccc(/C=C2\SC(=O)N(CC(=O)Nc3ccc(O)cc3)C2=O)cc1OC	23*	17	-155	0	18	23*
O=C(Cn1nnc2c(cnn2-c2ccccc2)c1=O)N1CCN(c2ccccc2F)CC1	19*	11	-1	2	3	1
O=C(O)c1ccc(NC2=C/C(=N/S(=O)(=O)c3cccs3)c3ccccc3C2=O)cc1	1	-5	/	-1	/	/
CSc1ncc(CN2CCC(C(=O)Nc3cccc(-c4cscn4)c3)CC2)cn1	2	3	3	1	/	/
O=C(COc1ccccc1Cl)NCCc1ccc2c(c1)OCCO2	21*	-10	3	-1	-3	4
CCOc1ccc(-c2nnc3n2N=C(c2ccc(OC)cc2)CS3)cc1	20*	-5	1	-5	-1	1
CN(C)CCn1c2c(c(SCC(=O)NCc3ccccc3)nc1=O)CCCC2	5	-3	2	3	/	/
CC[n+]1c(P(=O)([O-])c2ccccc2)[nH]c2ccccc21	21*	-5	3	1	6	4
O=C(CN1C(=O)c2cccnc2Oc2ccc(Cl)cc21)NCCC1=CCCCC1	-4	-3	-1	-3	/	/
Cc1nn2c(NCC(C)C)c3c(nc2c1-c1ccccc1)CCC3	20*	6	-213	2	2	0
COc1cc2c(cc1OC)CN(C(=O)C(CCSC)NS(=O)(=O)c1ccc(C)cc1)CC2 (stereo not given)	20*	-10	4	-2	-1	-2
CC(C)(C)OC(=O)N1CCC(NC(=O)c2nc[nH]c2C(=O)NCc2ccccc2)CC1	1	-8	0	3	/	/
Cc1cccc(NS(=O)(=O)c2c(C(=O)N3CCCC3)c(C)n(C)c2C)c1	21*	-3	1	3	4	2
CSc1nc(C)cc(/C=C\c2ccccc2)c1C#N	20*	1	-39	1	1	1
O=C(NC(=S)NC1CCS(=O)(=O)C1)c1ccccc1 (stereo not given)	8	7	4	0	/	/
COc1cc(NC(=O)CCNC(=O)Cn2cnc3sc4c(c3c2=O)CCCC4)cc(OC)c1OC	2	-5	1	4	/	/
CCOC(=O)c1cc(C)sc1NC(=O)c1ccc(Cl)s1	20*	0	-30	2	1	-2
O=C(NCc1ccccc1)c1ccc(Br)cc1Br	2	-5	-1	-4	/	/
O=C1C(=O)N(Cc2ccccc2)C(=O)N1CCN1C(=O)c2ccccc2C1=O	-7	2	0	0	/	/
